# Experimental data of several laboratories.
# Each line is one published result; the experiments were not run side by side.
# Target: Muscarinic acetylcholine receptor M3 (CHRM3, Homo sapiens, UniProt P20309)
# Concentration: 10 µM
SMILES,read-out,technique,inhibition [%]
O=C(Nc1ccc(S(=O)(=O)N2CCC(Cl)CC2)cc1)c1ccc([N+](=O)[O-])o1,ligand displacement,radioligand,13
CCCNc1nc2ccccc2n1Cc1ccc(Cl)cc1,ligand displacement,,-39.7
O=C(c1ccc(F)cc1)N(Cc1ccccc1)C1CCCCC1,cell-free assay,,17
CCN(Cc1ccccc1C(F)(F)F)C(=O)C1CCN(S(=O)(=O)c2ccc3[nH]ncc3c2)CC1,ligand displacement,radioligand,14
CCN(CC)c1ccc(C2Nc3ccc(C(=O)c4ccccc4)cc3NC3=C2C(=O)CC(C)(C)C3)cc1 (stereo not drawn),ligand displacement,radioligand,43
Ic1cccc2cnccc12,ligand displacement,radioligand,5
Oc1cccc(Nc2nc(-c3ccc(F)cc3F)cs2)c1,cell-free assay,,-16.6
N#Cc1cc(Cn2c(N3CCCC3)nc3ccccc32)ccc1F,ligand displacement,,-31.1
O=C1N=C(N2CCCCN2)S/C1=C\c1ccc(F)cc1O,ligand displacement,radioligand,< 10
